Active and inactive are the calls of the source. No cut-off for these calls is given here.
Assays:
[1] = system: MCF7; experiment: Cytotoxicity against human MCF7 cells after 72 hrs by MTT assay; assay type: functional, cell-based; details: MCF7, 72 h
How it was run: (§1)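 Cells seeded at 4 × 10^3 per well, adhered overnight, then exposed continuously for 72 h. Media refreshed, MTT added to 0.3 mg/mL final, 4 h at 37 °C. Formazan dissolved in DMSO and read at 570 nm. IC50 taken from log concentration vs % nonviable cells; triplicate wells. Rho θ lines grown with 50 μg/mL uridine.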

[2] = system: MDA-MB-435; experiment: Cytotoxicity against wild type human MDA-MB-435 cells after 72 hrs by MTT assay; assay type: functional, cell-based; details: MDA-MB-435, 72 h; how it was run: as §1
[3] = system: MDA-MB-231; experiment: Cytotoxicity against wild type human MDA-MB-231 cells after 72 hrs by MTT assay; assay type: functional, cell-based; details: MDA-MB-231, 72 h; how it was run: as §1
[4] = system: MDA-MB-468; experiment: Induction of nuclear DNA damage in human MDA-MB-468 cells assessed as increase in gammaH2A.X expression after 5 to 24 hrs by Western blotting analysis; assay type: functional, cell-based
[5] = system: MIA PaCa-2; experiment: Induction of nuclear DNA damage in human MIAPaCa2 cells assessed as increase in gammaH2A.X expression after 5 to 24 hrs by Western blotting analysis; assay type: functional, cell-based
[6] = system: Hs-578T; experiment: Sensitivity ratio of chlorambucil IC50 to compound IC50 for human Hs 578T cells; assay type: functional
[7] = Cytotoxicity against human Hs578T cells after 72 hrs by MTT assay; assay type: functional, cell-based; details: Hs-578T; how it was run: as §1
[8] = Cell cycle arrest in human MIAPaCa2 cells assessed as increase of […] cells at 2 uM after 24 to 72 hrs by flow cytometry; assay type: functional, cell-based; details: MIA PaCa-2
How it was run: (§2)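 Cells in 6-well dishes exposed to 2 or 20 μM for 0−72 h, trypsinized, PBS-washed, fixed and permeabilized in 70% ethanol. Stained with 10 μg/mL propidium iodide plus 100 μg/mL RNase A. DNA content read by flow cytometry with 488 nm excitation and 575/26 nm bandpass.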

[9] = Cytotoxicity against human MIAPaCa2 cells after 72 hrs by MTT assay; assay type: functional, cell-based; details: MIA PaCa-2, 72 h; how it was run: as §1
[10] = system: MDA-MB-468; experiment: Cytotoxicity against human MDA-MB-468 cells after 72 hrs by MTT assay; assay type: functional, cell-based; details: MDA-MB-468, 72 h; how it was run: as §1
[11] = system: MDA-MB-468; experiment: Cytotoxicity against human MDA-MB-468 cells after 72 hrs by MTT assay in presence of NAC; assay type: functional, cell-based; details: MDA-MB-468, 72 h
[12] = system: MCF7; experiment: Sensitivity ratio of chlorambucil IC50 to compound IC50 for human MCF7 cells; assay type: functional
[13] = system: MDA-MB-231; experiment: Cytotoxicity against mitochondrial DNA-deficient human MDA-MB-231 rho theta-W02 cells after 72 hrs by MTT assay; assay type: functional, cell-based; details: MDA-MB-231, 72 h; how it was run: as §1
[14] = Cytotoxicity against human BxPC3 cells after 72 hrs by MTT assay; assay type: functional, cell-based; details: BXPC-3, 72 h; how it was run: as §1
[15] = system: BT-549; experiment: Sensitivity ratio of chlorambucil IC50 to compound IC50 for human BT549 cells; assay type: functional
[16] = system: MDA-MB-435; experiment: Ratio of IC50 for mitochondrial DNA-deficient human MDA-MB-435 rho theta-W01 cells to IC50 for wild type human MDA-MB-435 cells; assay type: functional
[17] = system: MDA-MB-435; experiment: Cytotoxicity against mitochondrial DNA-deficient human MDA-MB-435 rho theta-W01 cells after 72 hrs by MTT assay; assay type: functional, cell-based; details: MDA-MB-435, 72 h; how it was run: as §1
[18] = system: MDA-MB-468; experiment: Sensitivity ratio of chlorambucil IC50 to compound IC50 for human MDA-MB-468 cells; assay type: functional
[19] = Cytotoxicity against human CAMA1 cells after 72 hrs by MTT assay; assay type: functional, cell-based; details: CAMA-1, 72 h; how it was run: as §1
[20] = Cell cycle arrest in human MIAPaCa2 cells assessed as accumulation at S phase at 2 uM after 24 hrs by flow cytometry; assay type: functional, cell-based; details: MIA PaCa-2; how it was run: as §2
[21] = system: MDA-MB-231; experiment: Ratio of IC50 for mitochondrial DNA-deficient human MDA-MB-231 rho theta-W02 cells to IC50 for wild type human […]; assay type: functional
[22] = Antitumor activity against human MIAPaCa2 cells xenografted in athymic nude mouse assessed as inhibition of tumor growth at 10 mg/kg, ip administered 5 times a week for 36 days; assay type: functional; details: MIA PaCa-2, ip, 864 h, route intraperitoneal, read-out: TGI
How it was run: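 Established subcutaneous xenografts (2 × 10^6 cells in 1:1 matrigel–basal DMEM, right rear flank) in 4−6 week old mice; randomized at ~100 mm3, n = 6 per group. Dosed ip 10 mg/kg five times weekly; DMSO stock diluted in saline or sesame oil. Caliper volume V = d2 × D/2. Unpaired Student's t-test vs vehicle at day 36.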

[23] = system: MDA-MB-468; experiment: Induction of nuclear DNA damage in human MDA-MB-468 cells assessed as increase in gammaH2A.X expression at 2 uM by Western blotting analysis; assay type: functional, cell-based; details: TDE = time-dependent effect
[24] = Cytotoxicity against human SKBR3 cells after 72 hrs by MTT assay; assay type: functional, cell-based; details: SK-BR-3, 72 h; how it was run: as §1
[25] = Drug uptake in cytoplasm of human MIAPaCa2 cells at 10 uM after 18 hrs using […] staining by laser-scanning confocal microscopy; assay type: ADME, cell-based; details: mia paca-2, 18 h
How it was run: (§3)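 Cells on glass coverslips, adhered overnight, exposed 18 h at 10 μM. Fixed in 3.7% formaldehyde 15 min at RT, permeabilized in ice-cold acetone 5 min at −20 °C, blocked in 1% BSA/PBS. Anti-TPP antisera and anti-complex I antibody (1:1000) overnight at 4 °C, then Cy5/Cy3 secondaries (1:200) 2 h. Imaged by scanning confocal microscopy.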

[26] = system: BT-474; experiment: Sensitivity ratio of chlorambucil IC50 to compound IC50 for human BT474 cells; assay type: functional
[27] = system: CAMA-1; experiment: Sensitivity ratio of chlorambucil IC50 to compound IC50 for human CAMA1 cells; assay type: functional
[28] = system: MDA-MB-435; experiment: Sensitivity ratio of chlorambucil IC50 to compound IC50 for wild type human MDA-MB-435 cells; assay type: functional
[29] = system: MIA PaCa-2; experiment: Induction of nuclear DNA damage in human MIAPaCa2 cells assessed as increase in gammaH2A.X expression after 24 hrs by Western blotting analysis in presence of NAC relative to control; assay type: functional
[30] = system: MDA-MB-435; experiment: Ratio of IC50 for mitochondrial DNA-deficient human MDA-MB-435 rho theta-W02 cells to IC50 for wild type human MDA-MB-435 cells; assay type: functional
[31] = Cell cycle arrest in human MIAPaCa2 cells assessed as accumulation at G2/M phase at 2 uM after 24 to 48 hrs by flow cytometry; assay type: functional, cell-based; details: MIA PaCa-2; how it was run: as §2
[32] = system: MIA PaCa-2; experiment: Induction of nuclear DNA damage in human MIAPaCa2 cells assessed as increase in gammaH2A.X expression after 24 hrs by Western blotting analysis relative to control; assay type: functional
[33] = system: MIA PaCa-2; experiment: Sensitivity ratio of chlorambucil IC50 to compound IC50 for human MIAPaCa2 cells; assay type: functional
[34] = system: MDA-MB-231; experiment: Sensitivity ratio of chlorambucil IC50 to compound IC50 for human MDA-MB-231 cells; assay type: functional
[35] = system: BXPC-3; experiment: Sensitivity ratio of chlorambucil IC50 to compound IC50 for human BxPC3 cells; assay type: functional
[36] = system: BT-549; experiment: Cytotoxicity against human BT549 cells after 72 hrs by MTT assay; assay type: functional, cell-based; details: BT-549, 72 h; how it was run: as §1
[37] = Drug uptake in nucleus of human MIAPaCa2 cells at 10 uM after 18 hrs using […] staining by laser-scanning confocal microscopy; assay type: ADME, cell-based; details: mia paca-2, 18 h; how it was run: as §3
[38] = system: MDA-MB-435; experiment: Cytotoxicity against mitochondrial DNA-deficient human MDA-MB-435 rho theta-W02 cells after 72 hrs by MTT assay; assay type: functional, cell-based; details: MDA-MB-435, 72 h; how it was run: as §1
[39] = system: SK-BR-3; experiment: Sensitivity ratio of chlorambucil IC50 to compound IC50 for human SKBR3 cells; assay type: functional
[40] = system: MIA PaCa-2; experiment: Induction of nuclear DNA damage in human MIAPaCa2 cells assessed as increase in gammaH2A.X expression at 2 uM by Western blotting analysis; assay type: functional, cell-based; details: TDE = time-dependent effect
[41] = Drug uptake in mitochondria of human MIAPaCa2 cells at 10 uM after 18 hrs using […] staining by laser-scanning confocal microscopy; assay type: ADME; details: mia paca-2, 18 h; how it was run: as §3
[42] = system: BT-474; experiment: Cytotoxicity against human BT474 cells after 72 hrs by MTT assay; assay type: functional, cell-based; details: BT-474, 72 h
[43] = Cell cycle arrest in human MIAPaCa2 cells assessed as accumulation at G2/M phase at 20 uM after 24 to 48 hrs by flow cytometry; assay type: functional, cell-based; details: MIA PaCa-2; how it was run: as §2
[44] = system: MIA PaCa-2; experiment: Induction of nuclear DNA damage in human MIAPaCa2 cells assessed as increase in gammaH2A.X expression at 75 uM by Western blotting analysis; assay type: functional, cell-based; details: TDE = time-dependent effect
[45] = Cell cycle arrest in human MIAPaCa2 cells assessed as increase of […] cells at 20 uM after 24 to 72 hrs by flow cytometry; assay type: functional, cell-based; details: MIA PaCa-2; how it was run: as §2
[46] = system: MDA-MB-468; experiment: Induction of nuclear DNA damage in human MDA-MB-468 cells assessed as increase in gammaH2A.X expression at 20 uM by Western blotting analysis; assay type: functional, cell-based; details: TDE = time-dependent effect

O=C(CCCc1ccc(N(CCCl)CCCl)cc1)NCCC[P+](C1CCCCC1)(C1CCCCC1)C1CCCCC1
IC50 [1]: 40 µM

O=C(CCCc1ccc(N(CCO)CCO)cc1)NCCC[P+](c1ccccc1)(c1ccccc1)c1ccccc1
IC50 [1]: 80 µM

O=C(CCCc1ccc(N(CCCl)CCCl)cc1)NCCC[P+](c1ccccc1)(c1ccccc1)c1ccccc1.O=C([O-])C(F)(F)F
IC50 [2]: 3 µM
IC50 [3]: 9.5 µM
Activity [4]: Dose-dependent effect
Activity [5]: Dose-dependent effect
Ratio IC50 [6]: 14.3
IC50 [7]: 11.4 µM
Activity [8]: Active
IC50 [9]: 1.6 µM
IC50 [10]: 1.7 µM
IC50 [11]: 0.6 µM
Ratio IC50 [12]: 7.7
IC50 [13]: > 20 µM
IC50 [14]: 2.5 µM
Ratio IC50 [15]: 27.4
Ratio IC50 [16]: 5
IC50 [17]: 15 µM
Ratio IC50 [18]: 25.8
IC50 [19]: 2.4 µM
Activity [20]: Active
Ratio IC50 [21]: >2.1
inhibition in vivo at 10 mg/kg [22]: 45%
Activity [23]: tde
IC50 [24]: 5.7 µM
Drug uptake [25]: Active
Ratio IC50 [26]: 36.5
Ratio IC50 [27]: 79.9
Ratio IC50 [28]: 50
fold change (FC) [29]: 1.2
Ratio IC50 [30]: 11.7
Activity [31]: Active
fold change (FC) [32]: 2.9
Ratio IC50 [33]: >40
Ratio IC50 [34]: 54.8
Ratio IC50 [35]: >40
IC50 [36]: 7.3 µM
Drug uptake [37]: Not Active
IC50 [38]: 35 µM
Ratio IC50 [39]: 43.4
Activity [40]: tde
Drug uptake [41]: Active
IC50 [42]: 6.5 µM

O=C(O)CCCc1ccc(N(CCCl)CCCl)cc1 [CHLORAMBUCIL]
IC50 [2]: 150 µM
IC50 [3]: > 200 µM
Activity [43]: Active
IC50 [7]: 162 µM
IC50 [9]: 78.3 µM
IC50 [10]: 43.8 µM
IC50 [11]: 67.5 µM
IC50 [13]: > 200 µM
IC50 [14]: > 100 µM
IC50 [17]: > 200 µM
IC50 [19]: 192 µM
inhibition in vivo at 10 mg/kg [22]: 61.5%
IC50 [24]: 248 µM
fold change (FC) [29]: 2.6
fold change (FC) [32]: 2.5
IC50 [1]: 73.3 µM
Activity [44]: tde
IC50 [36]: > 200 µM
IC50 [38]: > 200 µM
Activity [45]: Active
IC50 [42]: 238 µM
Activity [46]: tde

CCCC[P+](CCCC)(CCCC)CCCNC(=O)CCCc1ccc(N(CCCl)CCCl)cc1
IC50 [1]: 35 µM
